# What was measured:
# MT4 [1] = assay: The anti-HIV activity in the presence of human serum(hs) performed in MT-4 cells with AB+ serum.; type: functional; settings: read-out: ED50 (the source's name)
# Method in brief: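 MT4 cells infected with HIV-1 IIIB. Compounds diluted in human AB+ serum were added after 1 h of virus adsorption. Final medium held 50% human serum plus 10% fetal calf serum. Viral replication was read after 6 days as HIV p24 antigen, and the ED50 was derived.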
# [2] = target: Human immunodeficiency virus type 1 protease (Human immunodeficiency virus 1, UniProt Q72874); assay: Inhibitory activity against HIV-1 protease expressed in Escherichia coli
# MT4 [3] = assay: The anti-HIV activity was evaluated in MT-4 cells using colorimetric XTT assay. MT-4 cells were infected with HIV-1,IIb (in vitro); type: functional; settings: Homo sapiens, read-out: ED50 (the source's name)
# Method in brief: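 MT4 cells (2 × 10⁴ per well) infected with HIV-1 IIIB at 10–50 TCID50/well. Compounds came from 10 mg/mL DMSO stocks, diluted in medium and added to the cells. Viability was read by XTT after 6 days to monitor the cytopathic effect, and the 50% effective dose (ED50) was determined.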
# MT4 [4] = assay: The anti-HIV activity in the presence of MT-4 cells infected mutants HIV-1:M46I,V82F,[…]; type: functional; settings: Homo sapiens, read-out: ED50 (the source's name)
# Method in brief: (§1)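 MT4 cells (2 × 10⁴/well) infected with ritonavir-selected mutant HIV-1 (10–50 TCID₅₀/well). Mutants came from passaging cell-free virus under stepwise-increased ritonavir, then one passage without drug; protease gene sequenced. Compounds from 10 mg/mL DMSO stocks diluted in medium. Viability read by XTT after 6 days; ED50 taken as 50% dose.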
# MT4 [5] = assay: The anti-HIV activity in the presence of MT-4 cells infected mutants HIV-1:V32I,M46I,V82A.; type: functional; settings: Homo sapiens, read-out: ED50 (the source's name); method in brief: as §1
# MT4 [6] = assay: The anti-HIV activity in the presence of human serum(hs) performed in MT-4 cells iwith AB+ serum.; type: functional; settings: read-out: ED50 (the source's name)
# Method in brief: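 MT4 cells infected with HIV-1 IIIB; compounds diluted in human AB+ serum and added after 1 h virus adsorption, final medium 50% human serum plus 10% fetal calf serum. Viral replication measured after 6 days as HIV p24 antigen; ED50 derived.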
Compound,EC50 (MT4 [1]) [nM],Ki [2] [nM],EC50 (MT4 [3]) [nM],EC50 (MT4 [4]) [nM],EC50 (MT4 [5]) [nM],EC50 (MT4 [6]) [nM]
CNC(=O)[C@@H](NC(=O)[C@H](OCc1ccc(-c2cccnc2)cc1)[C@H](O)[C@@H](O)[C@@H](OCc1ccc(-c2cccnc2)cc1)C(=O)N[C@H](C(=O)NC)C(C)C)C(C)C,20000,0.3,2500,> 3000,> 3000,–
CNC(=O)[C@@H](NC(=O)[C@H](OCc1ccccc1)[C@H](O)[C@@H](O)[C@@H](OCc1ccccc1)C(=O)N[C@H](C(=O)NC)C(C)C)C(C)C,–,–,1500,20000,–,20000
CNC(=O)[C@@H](NC(=O)[C@H](OCc1ccc(-c2cccc([N+](=O)[O-])c2)cc1)[C@H](O)[C@@H](O)[C@@H](OCc1ccc(-c2cccc([N+](=O)[O-])c2)cc1)C(=O)N[C@H](C(=O)NC)C(C)C)C(C)C,1100,1.4,50,40,1100,–
CNC(=O)[C@@H](NC(=O)[C@H](OCc1ccc(C2=C(O)C(=O)CCC2)cc1)[C@H](O)[C@@H](O)[C@@H](OCc1ccc(C2=C(O)C(=O)CCC2)cc1)C(=O)N[C@H](C(=O)NC)C(C)C)C(C)C,20000,0.3,3700,–,–,–
CNC(=O)[C@@H](NC(=O)[C@H](OCc1ccc(-c2ccccn2)cc1)[C@H](O)[C@@H](O)[C@@H](OCc1ccc(-c2ccccn2)cc1)C(=O)N[C@H](C(=O)NC)C(C)C)C(C)C,3600,0.6,800,–,–,–
CNC(=O)[C@@H](NC(=O)[C@H](OCc1ccc(-c2nccs2)cc1)[C@H](O)[C@@H](O)[C@@H](OCc1ccc(-c2nccs2)cc1)C(=O)N[C@H](C(=O)NC)C(C)C)C(C)C,400,0.6,300,> 3000,> 3000,–
CNC(=O)[C@@H](NC(=O)[C@H](OCc1ccc(-c2ccsc2)cc1)[C@H](O)[C@@H](O)[C@@H](OCc1ccc(-c2ccsc2)cc1)C(=O)N[C@H](C(=O)NC)C(C)C)C(C)C,800,–,40,200,300,–
CNC(=O)[C@@H](NC(=O)[C@H](OCc1ccc(-c2cccs2)cc1)[C@H](O)[C@@H](O)[C@@H](OCc1ccc(-c2cccs2)cc1)C(=O)N[C@H](C(=O)NC)C(C)C)C(C)C,1000,1.2,40,200,300,–
CNC(=O)[C@@H](NC(=O)[C@H](OCc1ccc(/C=C/C(=O)OC)cc1)[C@H](O)[C@@H](O)[C@@H](OCc1ccc(/C=C/C(=O)OC)cc1)C(=O)N[C@H](C(=O)NC)C(C)C)C(C)C,5700,0.09,800,–,–,–
CNC(=O)[C@@H](NC(=O)[C@H](OCc1ccc(-c2ccccc2)cc1)[C@H](O)[C@@H](O)[C@@H](OCc1ccc(-c2ccccc2)cc1)C(=O)N[C@H](C(=O)NC)C(C)C)C(C)C,800,0.7,40,700,400,–
CNC(=O)[C@@H](NC(=O)[C@H](OCc1ccc(CCc2ccccc2)cc1)[C@H](O)[C@@H](O)[C@@H](OCc1ccc(CCc2ccccc2)cc1)C(=O)N[C@H](C(=O)NC)C(C)C)C(C)C,–,3.8,2100,–,–,–
CNC(=O)[C@@H](NC(=O)[C@H](OCc1ccc(Br)cc1)[C@H](O)[C@@H](O)[C@@H](OCc1ccc(Br)cc1)C(=O)N[C@H](C(=O)NC)C(C)C)C(C)C,2100,0.3,800,1000,1200,–
